Converted amounts (≈) assume the structure as drawn.
What was measured:
[1] = tested on: A549; assay: Cytotoxicity against human A549 cells after 7 days; assay type: functional; conditions: A549, 168 h, read-out: ED50 (the source's name)
How it was run: (§1)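 This was a seven-day in vitro cytotoxicity test run under standard protocols on three solid tumor lines: A-549 (human lung carcinoma), MCF-7 (human breast carcinoma) and HT-29 (human colon adenocarcinoma). Adriamycin was the positive control.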

[2] = tested on: HT-29; assay: Cytotoxicity against human HT-29 cells after 7 days; assay type: functional; conditions: HT-29, 168 h, read-out: ED50 (the source's name); how it was run: as §1
[3] = Toxicity in brine shrimp larvae; assay type: organism-based; conditions: artemia, in vivo
[4] = tested on: MCF7; assay: Cytotoxicity against human MCF7 cells after 7 days; assay type: functional; conditions: MCF7, 168 h, read-out: ED50 (the source's name); how it was run: as §1
[5] = tested on: Agrobacterium tumefaciens; assay: Antitumor activity against Agrobacterium tumefaciens-induced crown gall tumors in potato by disk test relative to control; assay type: functional
How it was run: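 Crown gall tumors on potato discs were scored, and the read-out was % inhibition relative to control. The assay was run in-house.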

Compound | EC50 [1] [µg/mL] | EC50 [2] [µg/mL] | LC50 [3] [µg/mL] | EC50 [4] [µg/mL] | T/C [5] [%]
Oc1cccc(CCCCCCCCCCCCc2ccccc2)c1 | 1.85 (≈ 5.46 µM) | 2.62 (≈ 7.74 µM) | 1.37 (≈ 4.05 µM) | 2.09 (≈ 6.17 µM) | 39
Oc1cccc(CCCCCCCCCCc2ccccc2)c1 | 35 (≈ 113 µM) | 28.6 (≈ 92.1 µM) | 0.45 (≈ 1.45 µM) | 7.76 (≈ 25 µM) | 54
Oc1cc(O)cc(CCCCCCCCCCc2ccccc2)c1 | 3.49 (≈ 10.7 µM) | 3.24 (≈ 9.92 µM) | 0.47 (≈ 1.44 µM) | 2.69 (≈ 8.24 µM) | 62
O=C(O)c1c(O)cccc1CCCCCCCCCCCCc1ccccc1 | 15 (≈ 39.2 µM) | 2.98 (≈ 7.79 µM) | 1.24 (≈ 3.24 µM) | 3.06 (≈ 8 µM) | 61
CC(=O)c1c(O)cc(O)cc1CCCCCCCCCCc1ccccc1 | 3.22 (≈ 8.74 µM) | 4.47 (≈ 12.1 µM) | 0.18 (≈ 0.488 µM) | 2.87 (≈ 7.79 µM) | 30
Oc1cc(O)cc(CCCCCCCCCCCCc2ccccc2)c1 | 3.26 (≈ 9.2 µM) | 2.87 (≈ 8.1 µM) | 0.33 (≈ 0.931 µM) | 1.84 (≈ 5.19 µM) | 45
COc1ccc(-c2coc3cc(O)cc(O)c3c2=O)cc1 [BIOCHANIN] | 19.8 (≈ 69.5 µM) | 28.4 (≈ 99.8 µM) | 107 (≈ 376 µM) | 5.49 (≈ 19.3 µM) | 54
CCCCCCCCCCCCCCCc1cc(O)cc(O)c1 [CARDOL] | 2.37 (≈ 7.39 µM) | 3.25 (≈ 10.1 µM) | 7.65 (≈ 23.9 µM) | 2.41 (≈ 7.52 µM) | 41
COc1cccc2c1C(=O)c1c(O)c3c(c(O)c1C2=O)C[C@@](O)(C(=O)CO)C[C@@H]3O[C@H]1C[C@H](N)[C@H](O)[C@H](C)O1 [DOXORUBICIN] | 0.00148 (≈ 0.00272 µM) | 0.00669 (≈ 0.0123 µM) |  | 0.147 (≈ 0.27 µM) | 
COc1ccc(-c2coc3cc(O)ccc3c2=O)cc1 [FORMONONETIN] | 2.87 (≈ 10.7 µM) | 6.43 (≈ 24 µM) | 22.7 (≈ 84.6 µM) | 1.96 (≈ 7.31 µM) | 79
Oc1cccc(CCCCCCCCC[C@H](O)c2ccccc2)c1 [KNEGLOMERATANOL] | 5.99 (≈ 18.3 µM) | 9.33 (≈ 28.6 µM) | 0.21 (≈ 0.643 µM) | 2.32 (≈ 7.11 µM) | 29
CC(=O)c1c(O)cc(O)cc1CCCCCCCCc1ccccc1 [KNEGLOMERATANONE A] | 3.89 (≈ 11.4 µM) | 18.8 (≈ 55.3 µM) | 0.37 (≈ 1.09 µM) | 3.44 (≈ 10.1 µM) | 38
CCCCCCCCCCCCCc1cc(O)cc(O)c1C(C)=O [KNEGLOMERATANONE B] | 2.3 (≈ 6.88 µM) | 6.56 (≈ 19.6 µM) | 1.92 (≈ 5.74 µM) | 1.12 (≈ 3.35 µM) | 38

— ChEMBL document CHEMBL1149048, “Kneglomeratanol, kneglomeratanones A and B, and related bioactive compounds from Knema glomerata” (J Nat Prod, 1994)
